PMC5563258 (Journal of medicinal chemistry, 2017)

What was measured:
[1] = dogs; cited from earlier work
D3R [2] = molecular target: T1, D3R (Homo sapiens, UniProt P35462); conditions: BRET assay; cited from earlier work
D3R [3] = molecular target: T1, D3R; experiment: Go BRET activation assay; format: cell-based; conditions: for Functional efficacy class: Go BRET activation assay, Figure 1
D3R [4] = molecular target: T1, D3R; experiment: β-arrestin recruitment assay; format: cell-based; conditions: Figure 2
In short: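 HEK293T cells were transiently transfected (polyethylenimine) with D3R–Rluc8 (C-terminal), mVenus–β-arrestin 2 (N-terminal) and GRK2, and assayed ~48 h later. Cells in PBS + 5 mM glucose got coelenterazine H (5 µM) for 8 min, then test compound (final 10 pM–100 µM). BRET1 (510–540/485 nm) was read at 30 min, normalized to vehicle (0%) and dopamine (100%), and fitted sigmoidally.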

T1 sequence (P35462 whole entry): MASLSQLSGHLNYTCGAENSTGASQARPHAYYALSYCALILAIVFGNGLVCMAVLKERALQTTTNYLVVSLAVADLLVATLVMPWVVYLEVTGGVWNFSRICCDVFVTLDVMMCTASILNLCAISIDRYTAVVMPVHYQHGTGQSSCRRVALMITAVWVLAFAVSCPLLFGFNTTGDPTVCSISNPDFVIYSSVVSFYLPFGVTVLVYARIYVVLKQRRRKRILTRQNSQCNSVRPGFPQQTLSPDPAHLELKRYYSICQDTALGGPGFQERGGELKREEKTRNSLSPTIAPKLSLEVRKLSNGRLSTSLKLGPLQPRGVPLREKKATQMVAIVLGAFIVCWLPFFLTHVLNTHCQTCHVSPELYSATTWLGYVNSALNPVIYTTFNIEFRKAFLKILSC

For Cc1ncoc1-c1nnc(SCCCN2CC3CC3(c3ccc(C(F)(F)F)cc3F)C2)n1C (centres unmarked) [GSK598,809, 1-(2-fluoro-4-trifluoromethyl-phenyl)-3-{3-[4-methyl-5-(4-methyl-oxazol-5-yl)-4H-[1,2,4]triazol-3-ylsulfanyl]-propyl}-3-aza-bicyclo[3.1.0]hexane], the “Effect on cocaine-mediated increases in blood pressure and heart rate” value [1] is given as “potentiate cocaine-mediated increases in blood pressure and heart rate”.

For Clc1cccc(N2CCNCC2)c1Cl [2,3-diCl-phenylpiperazine, 1-(2,3-dichlorophenyl)piperazine], the “Emax (% of dopamine efficacy)” value (D3R [2]) is given as 57.3%.

With CC[C@H](O)CN1CCN(c2cccc(Cl)c2Cl)CC1 [(S)-6, (S)-1-(4-(2,3-Dichlorophenyl)piperazin-1-yl)butan-2-ol] the Functional efficacy class (D3R [3]) was “partial agonists” and the Functional efficacy class (D3R [4]) was “partial agonists”.

With O=C(NCC[C@H](O)CN1CCN(c2cccc(Cl)c2Cl)CC1)c1cnc2ccccc2c1 [(S)-4, (S)-N-(4-(4-(2,3-Dichlorophenyl)piperazin-1-yl)-3-hydroxybutyl)quinoline-3-carboxamide] the Functional efficacy class (D3R [3]) was “partial agonists” and the Functional efficacy class (D3R [4]) was “partial agonists”.

For O=C(NCC[C@@H](O)CN1CCN(c2cccc(Cl)c2Cl)CC1)c1cc2ccccc2[nH]1 [(R)-9], the Functional efficacy class (D3R [4]) was “antagonists”.

O=C(NCCCCN1CCN(c2cccc(Cl)c2Cl)CC1)c1cc2ccccc2[nH]1 [Compound 10] showed an Emax (D3R [3]; HEK-293T, read-out: Emax (% of dopamine efficacy)) of 16%.

In the case of O=C(NCC[C@H](O)CN1CCN(c2cccc(Cl)c2Cl)CC1)c1cc2ccccc2[nH]1 [(S)-9], the Functional efficacy class (D3R [3]) was “partial agonists” and the Functional efficacy class (D3R [4]) was “partial agonists”.

For O=C(NCC[C@@H](O)CN1CCN(c2cccc(Cl)c2Cl)CC1)c1cnc2ccccc2c1 [(R)-4, (R)-N-(4-(4-(2,3-Dichlorophenyl)piperazin-1-yl)-3-hydroxybutyl)quinoline-3-carboxamide], the Functional efficacy class (D3R [4]) was “antagonists”.
